From ChEMBL document CHEMBL3112473, “Synthesis of a novel series of thiazole-based histone acetyltransferase inhibitors” (Bioorg Med Chem, 2014)
Active and inactive are the calls of the source. No cut-off for these calls is given here.

Assays:
Saccharomyces cerevisiae [1] = experiment: Reduction of wild type Saccharomyces cerevisiae growth at 1 mM after 48 hrs; type: functional, organism-based
How it was run: (§1)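 Spot assay on S. cerevisiae. Wild type (S288c or BY4742) and isogenic HAT deletion strains were used: gcn5Δ, elp3Δ and sas2Δ in S288c; gcn5Δ and rtt109Δ in BY4742. Growth was scored against wild type after 48 h at 28 °C.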

Saccharomyces cerevisiae [2] = experiment: Reduction of growth of Saccharomyces cerevisiae harboring gcn5delta mutant at 1 mM after 48 hrs; type: functional, organism-based; how it was run: as §1
Saccharomyces cerevisiae [3] = experiment: Growth inhibition of Saccharomyces cerevisiae S288c harboring gcn5delta mutant at 0.75 mM after 48 hrs; type: functional, organism-based; how it was run: as §1
Saccharomyces cerevisiae [4] = experiment: Growth inhibition of Saccharomyces cerevisiae BY4742 harboring gcn5delta mutant at 0.75 mM after 48 hrs; type: functional, organism-based; how it was run: as §1
Saccharomyces cerevisiae [5] = experiment: Growth inhibition of Saccharomyces cerevisiae BY4742 harboring rtt109delta mutant at 0.75 mM after 48 hrs; type: functional, organism-based; how it was run: as §1
Saccharomyces cerevisiae [6] = experiment: Growth inhibition of Saccharomyces cerevisiae S288c harboring elp3delta mutant at 0.75 mM after 48 hrs; type: functional, organism-based; how it was run: as §1
Saccharomyces cerevisiae [7] = experiment: Growth inhibition of Saccharomyces cerevisiae S288c harboring sas2delta mutant at 0.75 mM after 48 hrs; type: functional, organism-based; how it was run: as §1
Saccharomyces cerevisiae [8] = experiment: Growth inhibition of Saccharomyces cerevisiae S288c harboring sas2delta mutant at 0.5 mM after 48 hrs; type: functional, organism-based; how it was run: as §1
Saccharomyces cerevisiae [9] = experiment: Growth inhibition of Saccharomyces cerevisiae S288c harboring elp3delta mutant at 0.5 mM after 48 hrs; type: functional, organism-based; how it was run: as §1
Saccharomyces cerevisiae [10] = experiment: Growth inhibition of Saccharomyces cerevisiae S288c harboring gcn5delta mutant at 0.5 mM after 48 hrs; type: functional, organism-based; how it was run: as §1
Saccharomyces cerevisiae [11] = experiment: Growth inhibition of Saccharomyces cerevisiae BY4742 harboring gcn5delta mutant at 0.5 mM after 48 hrs; type: functional, organism-based; how it was run: as §1
Saccharomyces cerevisiae [12] = experiment: Growth inhibition of Saccharomyces cerevisiae BY4742 harboring rtt109delta mutant at 0.5 mM after 48 hrs; type: functional, organism-based; how it was run: as §1
Saccharomyces cerevisiae [13] = experiment: Reduction of growth of Saccharomyces cerevisiae harboring gcn5delta mutant at 0.5 mM after 48 hrs; type: functional, organism-based; how it was run: as §1
Saccharomyces cerevisiae [14] = experiment: Reduction of wild type Saccharomyces cerevisiae growth at 0.5 mM after 48 hrs; type: functional, organism-based; how it was run: as §1
Saccharomyces cerevisiae [15] = experiment: Reduction of wild type Saccharomyces cerevisiae growth at 0.2 mM after 48 hrs; type: functional, organism-based; how it was run: as §1
Saccharomyces cerevisiae [16] = experiment: Growth inhibition of Saccharomyces cerevisiae S288c harboring gcn5delta mutant at 0.2 mM after 48 hrs; type: functional, organism-based; how it was run: as §1
Saccharomyces cerevisiae [17] = experiment: Growth inhibition of Saccharomyces cerevisiae BY4742 harboring gcn5delta mutant at 0.2 mM after 48 hrs; type: functional, organism-based; how it was run: as §1
Saccharomyces cerevisiae [18] = experiment: Reduction of growth of Saccharomyces cerevisiae harboring gcn5delta mutant at 0.2 mM after 48 hrs; type: functional, organism-based; how it was run: as §1
HeLa [19] = experiment: Inhibition of histone acetyltransferase in human HeLa cells assessed as AcH3 and H3AcK18 level after 48 to 72 hrs by Western blotting; type: cell-based
How it was run: (§2)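 HeLa, U87 and BE-SK-N-BE(2) cells incubated with compound at 50 or 100 µM for 48 or 72 h. Total lysates in 2× Laemmli buffer, boiled 10 min, run on 15% SDS-PAGE and blotted. Probed for acetyl-H3 and H3K18ac, with GAPDH as constitutive control.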

U-87MG ATCC [20] = experiment: Inhibition of histone acetyltransferase in human U87 cells assessed as AcH3 and H3AcK18 level after 72 hrs by Western blotting; type: cell-based; how it was run: as §2
Saccharomyces cerevisiae [21] = experiment: Growth inhibition of Saccharomyces cerevisiae BY4742 harboring gcn5delta mutant after 48 hrs; type: functional, organism-based; how it was run: as §1
[22] = Cytotoxicity against human U87 cells assessed as cell viability at 50 to 100 uM after 48 to 72 hrs by trypan blue exclusion assay; type: cell-based; details: u-87mg atcc
How it was run: (§3)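 Trypan blue exclusion on HeLa, U87 glioblastoma and BE-SK-N-BE(2) neuroblastoma cells. Compound added at final 50 and 100 µM and incubated 48 or 72 h at 37 °C, then cells collected and counted. About 1.5 × 10⁵ cells counted per point. Viability given as mean percentage of viable/dead cells relative to untreated controls.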

U-87MG ATCC [23] = experiment: Inhibition of histone acetyltransferase in human U87 cells assessed as AcH3 and H3AcK18 level after 48 to 72 hrs by Western blotting; type: cell-based; how it was run: as §2
HeLa [24] = experiment: Cytotoxicity against human HeLa cells assessed as cell viability at 50 to 100 uM after 48 to 72 hrs by trypan blue exclusion assay; type: cell-based; how it was run: as §3
[25] = target: Histone acetyltransferase p300 (Homo sapiens) (UniProt Q09472); experiment: Inhibition of human recombinant histone acetyltransferase p300 assessed as acetylation of histone H3 at 0.6 mM
How it was run: (§4)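 Fluorescent in vitro HAT kit assay. Human recombinant HAT catalytic domains (Gcn5, p300, PCAF) were incubated with acetyl-CoA and histone H3 substrate, with inhibitor at 0.15, 0.3 and 0.6 mM. Anacardic acid at 15 µM served as reference. Residual activity measured relative to untreated control. Each reaction run three times, standard errors given.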

[26] = target: Histone acetyltransferase KAT2B (Homo sapiens) (UniProt Q92831); experiment: Inhibition of human recombinant histone acetyltransferase PCAF assessed as acetylation of histone H3 at 0.15 to 0.6 mM; how it was run: as §4
[27] = Cytotoxicity against human BE-SK-N-BE(2) cells assessed as cell viability at 100 uM after 48 to 72 hrs by trypan blue exclusion assay; type: cell-based; details: read-out: Activity; how it was run: as §3
Homo sapiens [28] = organism: Homo sapiens; experiment: Inhibition of histone acetyltransferase in human BE-SK-N-BE(2) cells assessed as AcH3 and H3AcK18 level after 48 to 72 hrs by Western blotting; type: cell-based; how it was run: as §2
Saccharomyces cerevisiae [29] = experiment: Growth inhibition of Saccharomyces cerevisiae S288c harboring gcn5delta mutant after 48 hrs; type: functional, organism-based; how it was run: as §1
Homo sapiens [30] = organism: Homo sapiens; experiment: Inhibition of histone acetyltransferase in human BE-SK-N-BE(2) cells assessed as AcH3 and H3AcK18 level after 72 hrs by Western blotting; type: cell-based; how it was run: as §2
HeLa [31] = experiment: Inhibition of histone acetyltransferase in human HeLa cells assessed as AcH3 and H3AcK18 level after 72 hrs by Western blotting; type: cell-based; how it was run: as §2
[32] = target: T1, Histone acetyltransferase SAS2 (Saccharomyces cerevisiae (strain ATCC 204508 / S288c) (Baker's yeast)) (UniProt P40963); experiment: Inhibition of Saccharomyces cerevisiae S288c histone acetyltransferase assessed as acetylation of histone H4 at 0.6 to 0.8 mM by Western blotting
T1 sequence (whole entry): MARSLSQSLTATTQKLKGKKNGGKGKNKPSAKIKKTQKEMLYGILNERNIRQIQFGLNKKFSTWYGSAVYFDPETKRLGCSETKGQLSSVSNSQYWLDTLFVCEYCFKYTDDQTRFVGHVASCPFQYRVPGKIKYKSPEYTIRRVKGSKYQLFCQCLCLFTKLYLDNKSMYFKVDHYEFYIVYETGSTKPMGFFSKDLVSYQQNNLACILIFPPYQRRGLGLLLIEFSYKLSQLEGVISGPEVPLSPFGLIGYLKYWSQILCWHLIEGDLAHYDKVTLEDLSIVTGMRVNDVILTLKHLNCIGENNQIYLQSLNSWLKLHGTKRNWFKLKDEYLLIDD
How it was run: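 S288c wild-type yeast grown at 28 °C in YPD with 1% DMSO, plus compound at 0.6 or 0.8 mM. Total protein extracts boiled in Laemmli buffer, run on 15% SDS-PAGE and blotted. Probed for pan-acetylated H3 and H4, with unmodified H3 and ADA2 as loading standards. Acetylation normalized to ADA2. Triplicate experiments, SD reported.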

[33] = target: Histone acetyltransferase GCN5 (Saccharomyces cerevisiae) (UniProt Q03330); experiment: Inhibition of Saccharomyces cerevisiae S288c histone acetyltransferase assessed as acetylation of histone H3 at 0.6 to 0.8 mM by Western blotting
Histone acetyltransferase GCN5 (Saccharomyces cerevisiae), sequence (Q03330 whole entry, looked up): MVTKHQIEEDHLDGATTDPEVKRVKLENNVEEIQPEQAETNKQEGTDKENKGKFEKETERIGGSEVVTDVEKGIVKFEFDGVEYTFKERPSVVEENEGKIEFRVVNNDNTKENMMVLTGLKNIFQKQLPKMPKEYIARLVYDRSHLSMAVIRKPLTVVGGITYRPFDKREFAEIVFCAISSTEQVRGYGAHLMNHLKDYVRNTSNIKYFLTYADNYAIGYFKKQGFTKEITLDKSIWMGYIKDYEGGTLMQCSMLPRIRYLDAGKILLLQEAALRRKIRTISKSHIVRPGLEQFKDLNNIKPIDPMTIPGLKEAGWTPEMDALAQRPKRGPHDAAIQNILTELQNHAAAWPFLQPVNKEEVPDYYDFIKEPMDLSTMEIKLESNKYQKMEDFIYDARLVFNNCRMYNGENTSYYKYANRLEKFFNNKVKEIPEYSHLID

Histone acetyltransferase p300 (Homo sapiens), sequence (Q09472 whole entry, the tested form may be a part): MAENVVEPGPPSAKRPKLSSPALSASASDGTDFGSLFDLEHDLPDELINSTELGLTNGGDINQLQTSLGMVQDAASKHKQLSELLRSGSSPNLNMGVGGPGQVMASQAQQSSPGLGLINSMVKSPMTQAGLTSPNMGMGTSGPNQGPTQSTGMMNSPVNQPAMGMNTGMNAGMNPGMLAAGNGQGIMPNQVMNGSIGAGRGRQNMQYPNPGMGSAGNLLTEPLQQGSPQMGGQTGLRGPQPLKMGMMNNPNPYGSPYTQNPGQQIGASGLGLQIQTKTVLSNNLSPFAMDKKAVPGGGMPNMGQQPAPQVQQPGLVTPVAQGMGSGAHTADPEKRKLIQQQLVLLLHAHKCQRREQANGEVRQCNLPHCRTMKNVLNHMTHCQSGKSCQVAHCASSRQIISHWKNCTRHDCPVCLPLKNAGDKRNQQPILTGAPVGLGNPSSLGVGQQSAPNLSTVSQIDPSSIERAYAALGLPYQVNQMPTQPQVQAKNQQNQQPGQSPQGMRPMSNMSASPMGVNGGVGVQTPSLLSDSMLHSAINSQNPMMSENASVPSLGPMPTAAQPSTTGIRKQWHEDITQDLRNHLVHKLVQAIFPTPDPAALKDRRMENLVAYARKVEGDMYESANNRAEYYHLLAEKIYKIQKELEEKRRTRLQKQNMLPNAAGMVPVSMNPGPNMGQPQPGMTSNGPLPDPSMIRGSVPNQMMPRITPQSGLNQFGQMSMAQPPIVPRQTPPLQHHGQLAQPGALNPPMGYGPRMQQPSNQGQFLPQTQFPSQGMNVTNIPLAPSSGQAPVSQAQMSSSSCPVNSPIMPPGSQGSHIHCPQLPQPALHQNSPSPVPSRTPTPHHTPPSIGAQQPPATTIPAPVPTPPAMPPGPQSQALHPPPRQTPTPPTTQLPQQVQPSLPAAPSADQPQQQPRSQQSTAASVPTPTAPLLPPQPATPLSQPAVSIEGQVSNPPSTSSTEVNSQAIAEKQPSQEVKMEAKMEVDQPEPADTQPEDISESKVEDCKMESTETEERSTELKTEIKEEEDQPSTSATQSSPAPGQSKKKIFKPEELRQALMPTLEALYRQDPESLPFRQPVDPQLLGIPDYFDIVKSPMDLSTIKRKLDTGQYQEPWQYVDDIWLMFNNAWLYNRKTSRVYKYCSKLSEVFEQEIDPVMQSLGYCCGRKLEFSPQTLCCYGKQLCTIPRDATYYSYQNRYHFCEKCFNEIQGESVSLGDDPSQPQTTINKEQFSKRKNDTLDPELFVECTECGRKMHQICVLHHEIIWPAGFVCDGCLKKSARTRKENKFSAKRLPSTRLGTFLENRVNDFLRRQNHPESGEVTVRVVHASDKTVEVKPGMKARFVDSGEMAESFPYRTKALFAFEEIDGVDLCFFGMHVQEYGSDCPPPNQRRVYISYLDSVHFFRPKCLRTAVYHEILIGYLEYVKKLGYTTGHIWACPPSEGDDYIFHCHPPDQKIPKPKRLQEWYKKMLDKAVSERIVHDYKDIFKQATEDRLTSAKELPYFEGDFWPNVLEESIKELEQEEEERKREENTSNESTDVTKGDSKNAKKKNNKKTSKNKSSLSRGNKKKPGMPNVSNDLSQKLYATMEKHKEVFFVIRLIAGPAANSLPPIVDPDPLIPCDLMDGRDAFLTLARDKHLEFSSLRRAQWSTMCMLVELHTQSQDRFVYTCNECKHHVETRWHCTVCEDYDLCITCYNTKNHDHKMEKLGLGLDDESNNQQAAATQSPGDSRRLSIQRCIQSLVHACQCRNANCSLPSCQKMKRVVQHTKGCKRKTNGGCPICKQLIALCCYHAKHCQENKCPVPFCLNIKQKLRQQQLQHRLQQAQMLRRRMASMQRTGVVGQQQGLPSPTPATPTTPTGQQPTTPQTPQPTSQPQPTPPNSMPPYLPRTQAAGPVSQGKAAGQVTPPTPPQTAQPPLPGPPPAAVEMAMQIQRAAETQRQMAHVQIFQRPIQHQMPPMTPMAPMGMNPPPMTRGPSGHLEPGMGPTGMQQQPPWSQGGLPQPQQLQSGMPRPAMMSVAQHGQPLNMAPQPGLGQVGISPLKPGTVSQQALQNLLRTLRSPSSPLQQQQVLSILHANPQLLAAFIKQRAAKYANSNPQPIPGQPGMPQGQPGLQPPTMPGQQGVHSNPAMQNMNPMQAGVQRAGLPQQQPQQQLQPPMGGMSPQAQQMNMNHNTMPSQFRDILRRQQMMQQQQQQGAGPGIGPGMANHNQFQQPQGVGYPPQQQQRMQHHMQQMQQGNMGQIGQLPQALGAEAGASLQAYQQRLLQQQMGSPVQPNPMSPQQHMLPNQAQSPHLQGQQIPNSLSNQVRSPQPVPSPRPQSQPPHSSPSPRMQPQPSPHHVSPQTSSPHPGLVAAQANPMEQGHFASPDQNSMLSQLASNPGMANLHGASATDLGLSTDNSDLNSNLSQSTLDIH
Histone acetyltransferase KAT2B (Homo sapiens), sequence (Q92831 whole entry, looked up): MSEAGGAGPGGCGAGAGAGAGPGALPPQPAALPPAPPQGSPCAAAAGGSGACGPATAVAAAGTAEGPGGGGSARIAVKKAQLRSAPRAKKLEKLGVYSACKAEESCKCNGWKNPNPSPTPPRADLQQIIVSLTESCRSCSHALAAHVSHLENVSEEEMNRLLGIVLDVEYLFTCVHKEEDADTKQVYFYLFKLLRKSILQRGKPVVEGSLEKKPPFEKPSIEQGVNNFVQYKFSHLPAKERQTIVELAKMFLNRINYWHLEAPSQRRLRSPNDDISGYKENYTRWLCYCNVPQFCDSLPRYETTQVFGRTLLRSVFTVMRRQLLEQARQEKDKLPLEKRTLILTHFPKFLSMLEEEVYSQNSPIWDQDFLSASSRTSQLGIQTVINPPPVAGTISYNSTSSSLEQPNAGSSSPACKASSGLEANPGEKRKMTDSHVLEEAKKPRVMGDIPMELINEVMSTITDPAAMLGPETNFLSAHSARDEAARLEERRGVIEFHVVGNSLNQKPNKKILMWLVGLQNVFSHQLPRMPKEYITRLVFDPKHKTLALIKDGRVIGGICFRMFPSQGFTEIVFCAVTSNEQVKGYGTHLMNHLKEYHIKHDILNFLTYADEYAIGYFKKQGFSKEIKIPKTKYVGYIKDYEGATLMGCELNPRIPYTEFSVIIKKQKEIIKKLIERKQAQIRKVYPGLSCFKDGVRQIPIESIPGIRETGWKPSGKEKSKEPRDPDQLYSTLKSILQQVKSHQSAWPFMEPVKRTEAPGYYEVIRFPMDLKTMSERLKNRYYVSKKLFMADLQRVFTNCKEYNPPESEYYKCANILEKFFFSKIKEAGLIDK

With `C/C(=N/Nc1nc(-c2ccc(Cl)cc2)cs1)c1ccccn1` the Activity (Saccharomyces cerevisiae [1]) was “Active” and the Activity (Saccharomyces cerevisiae [2]) was “Active”.

With `COc1cc(/C=C/C(=O)CC(=O)/C=C/c2ccc(O)c(OC)c2)ccc1O` the “growth inhibition (GI)” value (Saccharomyces cerevisiae [3]) was “Active”, the “growth inhibition (GI)” value (Saccharomyces cerevisiae [4]) was “Active” and the “growth inhibition (GI)” value (Saccharomyces cerevisiae [5]) was “inactive”. The “growth inhibition (GI)” value (Saccharomyces cerevisiae [6]) was “inactive” and the “growth inhibition (GI)” value (Saccharomyces cerevisiae [7]) was “inactive”.

In the case of `Clc1ccc(-c2csc(NN=C3CCCC3)n2)cc1`, the “growth inhibition (GI)” value (Saccharomyces cerevisiae [8]) is reported as “inactive”, the “growth inhibition (GI)” value (Saccharomyces cerevisiae [9]) is reported as “inactive” and the “growth inhibition (GI)” value (Saccharomyces cerevisiae [10]) is reported as “Active”. For the same compound, the “growth inhibition (GI)” value (Saccharomyces cerevisiae [11]) was “Active”, the “growth inhibition (GI)” value (Saccharomyces cerevisiae [12]) was “inactive” and the Activity (Saccharomyces cerevisiae [13]) was “Active”. For the same compound, the Activity (Saccharomyces cerevisiae [14]) was “Active”.

For `CC/C(C)=N/Nc1nc(-c2ccc(Cl)cc2)cs1`, the Activity (Saccharomyces cerevisiae [15]) was “Active”, the “growth inhibition (GI)” value (Saccharomyces cerevisiae [16]) was “Active” and the “growth inhibition (GI)” value (Saccharomyces cerevisiae [17]) was “Active”. For the same compound, the Activity (Saccharomyces cerevisiae [18]) was “Active”.

For `CCC(CC)=NNc1nc(-c2ccc(Cl)cc2)cs1`, the Activity (Saccharomyces cerevisiae [15]) was “Active”, the “growth inhibition (GI)” value (Saccharomyces cerevisiae [16]) was “Active” and the “growth inhibition (GI)” value (Saccharomyces cerevisiae [17]) was “Active”. The Activity (Saccharomyces cerevisiae [18]) was “Active”.

For `CC(C)=NNc1nc(-c2ccc(Cl)cc2)cs1`, the inhibition (HeLa [19]) was “Dose-dependent effect”, the inhibition (U-87MG ATCC [20]) was “Active” and the “growth inhibition (GI)” value (Saccharomyces cerevisiae [21]) was “Dose-dependent effect”. For the same compound, the Activity [22] was “Non-toxic”, the inhibition (U-87MG ATCC [23]) was “Dose-dependent effect” and the Activity (HeLa [24]) was “Non-toxic”. For the same compound, the Activity (Saccharomyces cerevisiae [15]) was “Active”, the inhibition [25] was “Active” and the inhibition [26] was “inactive”. For the same compound, the viability at 100 µM [27] was 30%, the inhibition (Homo sapiens [28]) was “Dose-dependent effect” and the “growth inhibition (GI)” value (Saccharomyces cerevisiae [16]) was “Active”. The “growth inhibition (GI)” value (Saccharomyces cerevisiae [29]) was “Dose-dependent effect”, the inhibition (Homo sapiens [30]) was “Active” and the inhibition (HeLa [31]) was “Active”. For the same compound, the “growth inhibition (GI)” value (Saccharomyces cerevisiae [17]) was “Active”, the Activity (Saccharomyces cerevisiae [18]) was “Active” and the inhibition [32] was “inactive”. The inhibition [33] was 50%.
